In ChEMBL document CHEMBL4513216, “Probing the Open Global Health Chemical Diversity Library for Multistage-Active Starting Points for Next-Generation Antimalarials” (ACS Infect Dis, 2020):

Experiment: Toxicity liver stage against HepG2, at 10uM
Format: cell-based
Set-up: test concentration 10 uM, cell line HepG2-A16-CD81EGFP
Settings: human, HepG2-A16-CD81EGFP cells; read-out: INHIBITION
Method in brief: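 Uninfected HepG2-A16-CD81EGFP cells, 3 × 10^3 per well, 1536-well, plated on prespotted compound at 10 μM final, parasite-free screening media added to match infected plates; puromycin 10 μM positive, DMSO 0.5% negative; run in parallel with 48 h PbLuc assay at 37 °C, 5% CO2; viability by CellTiter-Glo luminescence, normalized to controls.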

Row | SMILES | cytotoxicity at 10 µM [%]
1 | O=C(NC[C@H]1OC[C@@H](NC2CCC2)[C@@H]1O)Nc1ccccc1 | -4.16
2 | Cc1cccc(CNC[C@H]2COCc3nc4cccnc4n32)n1 | -1.79
3 | COC(=O)c1cccc(C(=O)NCc2ccco2)n1 | 7.44
4 | O=C(Nc1cccnc1-n1cc(Cl)cn1)C1CC1 | -42.7
5 | Cc1cc(C)nc(NCCC(=O)NCCn2ccc3ccccc32)n1 | -34.2
6 | COc1ccc(S(=O)(=O)NCCCc2ccc(N(C)C)cc2)cc1Cl | -0.399
7 | COc1ccc(F)cc1S(=O)(=O)NCCn1cnc(C)cc1=O | -6.49
8 | NC(=O)C1CCN(c2nc3nccc(-c4ccncc4)c3c(=O)[nH]2)CC1 | 6.09
9 | COCCC(=O)N1C[C@@H]2COC[C@]2(COCc2cccnc2)C1 | -4.23
10 | CCC(=O)N1CCN(c2ncnc3cc4c(cc23)OCCO4)CC1 | 10.2
11 | CN1CCN(c2ncc3c(=O)n(Cc4ccco4)ccc3n2)CC1 | -15.1
12 | Cc1noc(C)c1CC(=O)N1CC[C@@](C)(O)[C@H](Oc2ccccc2)C1 | 0.935
13 | COc1ccc2c(c1)C(=O)NC1(CC2)CCN(Cc2ccccc2)C1 (centres undefined) | 0.585
14 | COc1ccc(C(C)NCc2cscn2)cc1Cn1cccn1 (centres undefined) | 3.01
15 | CCN(CCNS(=O)(=O)N1CCOCC1)C(=O)OC(C)(C)C | 19.9
16 | CC(NC(=O)CN1CCN(Cc2ccc(Br)s2)CC1)c1ccccc1 (centres undefined) | 8.44
17 | N#Cc1ccc(F)c(CN2CCc3sccc3C2)c1 | -3.09
18 | NS(=O)(=O)CCCNC(=O)c1cnc(-c2ccsc2)s1 | -9.59
19 | COC(=O)c1cccc(CNC(=O)NCCC(F)(F)F)c1 | -0.247
20 | COc1ccc(C)nc1NC(=O)Cc1c(C)nn(C)c1C | -0.302
21 | N#Cc1ccc(NCC(=O)Nc2ccn(Cc3cccnc3)n2)cc1 | -11.2
22 | O=C(NCC1CC1)C1CCCN(c2cccc(C(F)(F)F)n2)C1 (centres undefined) | 8.21

Row | SMILES | cytotoxicity at 10 µM [%]
23 | CCc1nc(C(=O)N(CC)CC(=O)N(C)C)nn1-c1ccccc1Cl | 5.25
24 | CC(C)N(CCSc1ncnc2[nH]ncc12)C(C)C | 0.25
25 | Cc1ccc(C(=O)O)cc1S(=O)(=O)N(C)c1cccc(C#N)c1 | 10.6
26 | CC(C)c1noc(CCC(=O)Nc2cc(C(F)(F)F)c[nH]c2=O)n1 | -0.387
27 | CC(=O)N(c1ccc(C)cc1)c1nc(CN2CCCCC2C)cs1 (centres undefined) | -5.65
28 | N#Cc1cc(N2CCC(CS(N)(=O)=O)CC2)c2ccccc2n1 | -11.4
29 | CC(c1cccnc1)N1CCN(CCCC#N)CC1 (centres undefined) | 10.3
30 | O=C1CC(N(C(=O)CCc2c[nH]c3ccccc23)C2CC2)C(=O)N1 (centres undefined) | 0.247
31 | CN(C(=O)CCNC(=O)C1COc2ccccc21)c1ccccc1 (centres undefined) | -7.53
32 | CC(C)C(c1cccnc1)N(C)C(=O)Cc1c(F)cccc1F (centres undefined) | -0.595
33 | COc1ccc(CNc2cccnc2-n2cccn2)c(OC)c1OC | 5.69
34 | CN1CC(C(=O)NCc2ccc(OCc3cccnc3)cc2)CC1=O (centres undefined) | 17.7
35 | Cc1nccc(CNS(=O)(=O)N(C)Cc2ccc(Cl)cc2)n1 | 29.5
36 | COC1CCN(CCNc2ncc(Br)cc2C)CC1 | -13.9
37 | CN(C)C(CNC(=O)NCCc1cccc(O)c1)c1ccco1 (centres undefined) | -4.36
38 | CCCS(=O)(=O)N1CCC(NC(=O)c2cc(C)c(CC)s2)CC1 | 18.4
39 | CS(=O)(=O)NCC(=O)N1CCCC1c1noc(C2CC2)n1 (centres undefined) | 14.2
40 | CCCNC(=O)CNc1cc(C(=O)N2CCSCC2)ccc1C | -5.91
41 | O=C(CN1CCCCCCC1=O)NCc1ccccn1 | -15.3
42 | CN(C)S(=O)(=O)N1CCC(Oc2ccc(C#N)cc2)CC1 | 3.96
43 | Cc1cccc(N2CCOCC3(C2)CN(c2cccnc2)C(=O)CO3)n1 (centres undefined) | -4.96
44 | O=C(c1ccc2[nH]ccc2c1)N1CCn2cc(CN3CCCC3)nc2C1 | -78.2

Row | SMILES | cytotoxicity at 10 µM [%]
45 | CC(=O)N1CCCC2(C1)CN(C(=O)Cc1ccccc1)CCO2 (centres undefined) | -83.9
46 | c1ccc2c(c1)CC(N1CCCC(NCc3cccc4nonc34)C1)C2 (centres undefined) | -1.98
47 | COc1cc(OC)c(-c2nc3c([nH]2)c(C2CC2)nn3C)cc1OC | -5.02
48 | CC(=O)N[C@@H]1CN(S(=O)(=O)Cc2ccccc2)C[C@H]1C(C)C | -5.61
49 | Cc1cc(CN2CCN(CC3CC3)[C@@H]3CS(=O)(=O)C[C@@H]32)ccc1F | -1.37
50 | O=C(N1CC(c2cccnc2)C1)C1(c2ccc(F)cc2)CCOCC1 | -14.5
51 | CC[C@H](C)[C@@H](CO)NC(C)Cc1ccc(C)cc1 (some centres undefined) | -4.48
52 | CC(=O)N1CCc2c(nc(N(C)C)nc2N(C)CC2CCCO2)C1 (centres undefined) | 1.9
53 | CCn1cncc1C1CC(=O)Nc2c1c(C)nn2-c1ccc(C)cc1 (centres undefined) | -8.23
54 | O=C(O)C1c2nc[nH]c2CCN1Cc1cc(-c2ccccc2)no1 (centres undefined) | -11.4
55 | CC(C)[C@@H]1CN(c2ncc(F)cn2)C[C@H]1NS(=O)(=O)N(C)C | 14
56 | Cc1noc(C)c1C(=O)N(Cc1ccsc1)CC1CCCO1 (centres undefined) | 3.91
57 | CS(=O)(=O)N[C@H]1CN(C(=O)CCc2ccc(=O)[nH]n2)C[C@@H]1C1CC1 | 1.56
58 | Cc1cc(N2CCC(c3ncc[nH]3)CC2)c2ccccc2n1 | -9.74
59 | CCOC(=O)CNC(=O)N1CCc2onc(-c3ccc(Cl)cc3)c2C1 | -43.4
60 | CN(Cc1noc2c1CCCC2)C(=O)Cn1c(=O)cnc2ccccc21 | -38.9
61 | O=C1CCCN1CCC1CCN(C2CCCNC2)CC1 (centres undefined) | 2.37
62 | Cc1cc(C2CCC2)nc(N(C)Cc2cc(-c3ccccn3)no2)n1 | 21.2
63 | Cc1nccn1CCN(C)C(=O)c1cn(CC2CCCCC2)nn1 | -1.84
64 | O=C(c1ccc2cccnc2n1)N(Cc1ccsc1)CC1CCCO1 (centres undefined) | -15.1
65 | OC1(CN2CCN(c3cccc(C(F)(F)F)c3)CC2)CNCCOC1 (centres undefined) | -5.13
66 | C[C@@H]1CN(C(=O)C2(N3CCCCC3)Cc3ccccc3C2)C[C@H](C)O1 | -0.238

Row | SMILES | cytotoxicity at 10 µM [%]
67 | CN1CCCN(c2nccc(-c3cc(C(=O)O)ccn3)n2)CC1 | 13.1
68 | CC(C)COc1cccc(-c2nc3c([nH]2)CCNC3)c1 | 4.48
69 | CN(CC(=O)N1CC(C)(C)[C@](O)(C2CC2)C1)Cc1ccncc1 | -44.1
70 | Cc1nn2c(N3CCC(O)CC3)cc(-c3ccccc3)nc2c1C | -6.54
71 | CN(C)C(=O)c1cccc(CN2CCOC(Cn3cncn3)C2)c1 (centres undefined) | -3.75
72 | CC(C)c1nccn1C1CCCN(C(=O)c2nccnc2N)C1 (centres undefined) | 0.0264
73 | CCc1nc(C2CCCN2Cc2nnc(C3CCC3)o2)no1 (centres undefined) | 1.48
74 | Cc1ccccc1CC(=O)N1CCOCC1c1c(C)n[nH]c1C (centres undefined) | -5.6
75 | c1cnnc(N2CCCC2CNCc2nc(-c3ccoc3)no2)c1 (centres undefined) | -18.7
76 | CCNc1cc2c(nn1)CCN(C(=O)c1ccc(C(N)=O)cc1)C2 | -15.6
77 | Cc1cccc(OCC(O)CN2CCC(c3ccn[nH]3)CC2)c1 (centres undefined) | -3.6
78 | Cn1cc(C2CCCN2Cc2cscn2)cn1 (centres undefined) | 4.24
79 | CCCNC(=O)C1CCN(Cc2csc(C(C)C)n2)CC1 | -19.5
80 | Cc1nc(C)n(CC2CCCCN2CCOc2ccc(C#N)cc2)n1 (centres undefined) | -6.79
81 | Cc1nc(C)n(CC2CN(CCOc3ccc(C#N)cc3)CCO2)n1 (centres undefined) | -2.69
82 | O=C(CCc1cc(F)ccc1F)NS(=O)(=O)c1ccc2c(c1)OCCO2 | -18.8
83 | Cc1cn2nc(N3CCN(Cc4nc(C(C)C)no4)CC3)sc2n1 | -7.27
84 | CC(C)c1nc(C2CCCN2C(=O)c2cnc[nH]2)no1 (centres undefined) | -6.49
85 | NC(=O)COc1cccc(C(=O)N2CCCC(n3ccnc3)C2)c1 (centres undefined) | -9.63
86 | O=C(CN1CCN(C(=O)Cc2ccc3c(c2)OCCO3)CC1)NC1CC1 | -2.35
87 | CC(CCc1ccccc1)NC(=O)Nc1cnn(CC(N)=O)c1 (centres undefined) | 1.64
88 | CSc1ccc(Cl)c(C(=O)N2CCCC(CNS(C)(=O)=O)C2)c1 (centres undefined) | -5.92

Row | SMILES | cytotoxicity at 10 µM [%]
89 | NC(=O)C1CCC(NC(=O)COc2ccc(Cl)c(Cl)c2)CC1 (centres undefined) | -12.5
90 | CC(C)COC(C)C(=O)NCc1ccc(N(C)C)cc1 (centres undefined) | 2.53
91 | O=C(NCCS(=O)(=O)N1CCc2ccccc21)c1c(O)cc(F)cc1F | 0.217
92 | Cc1nc(NCc2ccc(F)cc2)cc(C2CCCN2)n1 (centres undefined) | -3.27
93 | Cc1cnc(CCNc2cccc(CC3CCCNC3)n2)s1 (centres undefined) | -3.02
94 | Cc1nccn1CCCn1cncc1-c1ccc2c(c1)CCCN2C | -4.7
95 | Cc1ncnc2c1CCN(Cc1ccc3c(c1)OCO3)CC2 | -9.23
96 | CO[C@H]1CCN(Cc2ccoc2)C[C@@H]1Cc1ccccc1 | -11.9
97 | O=C(c1cnccn1)N1C[C@@H]2CCN(c3cccnc3)C[C@@H]2C1 | -65.8
98 | Cc1ncccc1NC(=O)[C@@H]1CCO[C@@H]2CCN(c3ccccc3)C[C@@H]21 | 6.7
99 | O=C(N1CCCC1)N1CCC2(CC1)COCCN(Cc1cccnc1)C2 | -77.3
100 | c1coc(CN2C[C@@H]3OCCN(CC4CCCO4)[C@@H]3C2)c1 (some centres undefined) | -83.1
101 | Cc1ccc(CN2CCn3c(C(=O)N(C)C)cnc3C2)cc1 | -68.9
102 | COc1ccc(C[C@H]2CN(C(=O)CN(C)C)CC[C@H]2OC)cc1 | 3.96
103 | O=C(C1CC(F)(F)C1)N1C[C@@H]2CN(Cc3ccsc3)CCO[C@@H]2C1 | -93.5
104 | O=C(c1cccnc1)N1CCc2ncnc(N3CCOCC3)c2CC1 | -79.3
105 | COc1ncccc1CN1CCC2(CC1)CN(c1ccccn1)CCO2 | -6.6
106 | CN(Cc1ccco1)C[C@H]1OC[C@@H]2CCN(Cc3cccnc3)C[C@@H]21 | -7.9
107 | Cc1ccoc1C(=O)N1C[C@H]2CCC[C@@]2(COCc2ccncc2)C1 | 9.56
108 | Cc1ccc(NC(=O)Nc2c(O)c3ccccc3oc2=O)cc1 | 3.21
109 | CCOc1ccccc1CCn1cc2[nH]cccc-2c1=O | 13.6
